Assay results from ChEMBL document CHEMBL4138196, “Discovery and structure-activity relationship of novel 4-hydroxy-thiazolidine-2-thione derivatives as tumor cell specific pyruvate kinase M2 activators” (Eur J Med Chem, 2018).

Tests used:
Pyruvate kinase PKM = Pyruvate kinase PKM (Homo sapiens, UniProt P14618); test: Activation of N-terminal His -tagged human PKM2 expressed in Escherichia coli BL21 using PEP as substrate measured at 30 secs intervals for between 3 and 6 mins by fluorescent pyruvate kinase-lactate dehydrogenase coupled assay
NCI-H1299 = test: Antiproliferative activity against human H1299 cells after 48 hrs by MTS assay; assay type: functional, cell-based; conditions: NCI-H1299, 48 h
Method in brief: (§1)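 Cells grown in RPMI 1640 with 9% FBS at 37°C, 5% CO2. 3000-10000 cells/well were left to attach 12 h, then given compound at five concentrations, or DMSO as vehicle control, for 48 h. MTS was added for 3 h at 37°C and absorbance read at 490 nm. IC50 (50% growth inhibition) was taken from triplicate dose-response curves.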

HCT-116 [1] = test: Antiproliferative activity against human HCT116 cells after 48 hrs by MTS assay; assay type: functional, cell-based; conditions: HCT-116, 48 h; method in brief: as §1
HeLa = test: Antiproliferative activity against human HeLa cells after 48 hrs by MTS assay; assay type: functional, cell-based; method in brief: as §1
PC-3 = test: Antiproliferative activity against human PC3 cells after 48 hrs by MTS assay; assay type: functional, cell-based; conditions: PC-3, 48 h; method in brief: as §1
[2] = Antiproliferative activity against HELF after 48 hrs by MTS assay; parameters: species or system Homo sapiens; method in brief: as §1
HCT-116 [3] = test: Cell cycle arrest in human HCT116 cells assessed as accumulation at G1 phase at 1.25 uM after 8 to 12 hrs by propidium iodide staining-based flow cytometric method (reference value: 40%); assay type: functional
Method in brief: (§2)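 HCT116 cells were exposed to DMSO or compound at 1.25, 2.5 or 5 μM; exposure is given as 8 h in the text and 12 h in the methods. Cells were harvested, washed twice in PBS and fixed in ice-cold ethanol at -4°C overnight. They were stained with propidium iodide (50 μg/mL) containing 0.1% RNase for 15 min in the dark at room temperature. Phase distribution was read by flow cytometry.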

HCT-116 [4] = test: Cell cycle arrest in human HCT116 cells assessed as accumulation at S phase at 1.25 uM after 8 to 12 hrs by propidium iodide staining-based flow cytometric method (reference value: 43.38%); assay type: functional; method in brief: as §2
HCT-116 [5] = test: Cell cycle arrest in human HCT116 cells assessed as accumulation at G2/M phase at 1.25 uM after 8 to 12 hrs by propidium iodide staining-based flow cytometric method (reference value: 21.28%); assay type: functional; method in brief: as §2
HCT-116 [6] = test: Cell cycle arrest in human HCT116 cells assessed as accumulation at G1 phase at 2.5 uM after 8 to 12 hrs by propidium iodide staining-based flow cytometric method (reference value: 40%); assay type: functional; method in brief: as §2
HCT-116 [7] = test: Cell cycle arrest in human HCT116 cells assessed as accumulation at S phase at 2.5 uM after 8 to 12 hrs by propidium iodide staining-based flow cytometric method (reference value: 43.38%); assay type: functional; method in brief: as §2
HCT-116 [8] = test: Cell cycle arrest in human HCT116 cells assessed as accumulation at G2/M phase at 2.5 uM after 8 to 12 hrs by propidium iodide staining-based flow cytometric method (reference value: 21.28%); assay type: functional; method in brief: as §2
HCT-116 [9] = test: Cell cycle arrest in human HCT116 cells assessed as accumulation at G1 phase at 5 uM after 8 to 12 hrs by propidium iodide staining-based flow cytometric method (reference value: 40%); assay type: functional; method in brief: as §2
HCT-116 [10] = test: Cell cycle arrest in human HCT116 cells assessed as accumulation at S phase at 5 uM after 8 to 12 hrs by propidium iodide staining-based flow cytometric method (reference value: 43.38%); assay type: functional; method in brief: as §2
HCT-116 [11] = test: Cell cycle arrest in human HCT116 cells assessed as accumulation at G2/M phase at 5 uM after 8 to 12 hrs by propidium iodide staining-based flow cytometric method (reference value: 21.28%); assay type: functional; method in brief: as §2
HCT-116 [12] = test: Cell cycle arrest in human HCT116 cells assessed as accumulation at G2/M phase after 8 to 12 hrs by propidium iodide staining-based flow cytometric method; assay type: functional; method in brief: as §2

Pyruvate kinase PKM, sequence (P14618 whole entry): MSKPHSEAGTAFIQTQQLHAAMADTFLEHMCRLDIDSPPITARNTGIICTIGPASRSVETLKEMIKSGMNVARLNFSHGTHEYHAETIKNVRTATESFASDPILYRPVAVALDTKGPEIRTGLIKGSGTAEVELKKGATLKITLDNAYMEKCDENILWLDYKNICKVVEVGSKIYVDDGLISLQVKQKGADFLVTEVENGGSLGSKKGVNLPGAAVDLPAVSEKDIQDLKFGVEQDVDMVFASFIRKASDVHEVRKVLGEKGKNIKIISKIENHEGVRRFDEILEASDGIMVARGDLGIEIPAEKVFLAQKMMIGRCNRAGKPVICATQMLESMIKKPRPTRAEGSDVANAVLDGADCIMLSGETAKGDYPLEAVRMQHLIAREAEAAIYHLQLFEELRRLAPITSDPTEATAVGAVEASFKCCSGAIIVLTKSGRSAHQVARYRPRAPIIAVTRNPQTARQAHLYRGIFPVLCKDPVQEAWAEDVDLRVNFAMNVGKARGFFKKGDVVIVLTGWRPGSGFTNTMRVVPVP

Row | SMILES | AC50 (Pyruvate kinase PKM) | IC50 (NCI-H1299) | IC50 (HCT-116 [1]) | IC50 (HeLa) | IC50 (PC-3) | IC50 [2] | Activity (HCT-116 [3]) | Activity (HCT-116 [4]) | Activity (HCT-116 [5]) | Activity (HCT-116 [6]) | Activity (HCT-116 [7]) | Activity (HCT-116 [8]) | Activity (HCT-116 [9]) | Activity (HCT-116 [10]) | Activity (HCT-116 [11]) | Activity (HCT-116 [12])
1 | O=S(=O)(Nc1ccc(C2(O)CSC(=S)N2Cc2ccncc2)cc1)c1ccc2c(c1)OCCO2 (stereo not given) | > 20 µM | 0.75 µM | 0.66 µM | 0.47 µM | 0.7 µM | 8.31 µM |  |  |  |  |  |  |  |  |  | 
2 | O=S(=O)(Nc1ccc(C2(O)CSC(=S)N2Cc2ccc3nccn3c2)cc1)c1ccc2c(c1)OCCO2 (stereo not given) | 7.07 µM | 0.79 µM | 0.77 µM | 0.45 µM | 1.33 µM | 4.91 µM |  |  |  |  |  |  |  |  |  | 
3 | Cc1ccncc1CN1C(=S)SCC1(O)c1ccc(NS(=O)(=O)c2ccc3c(c2)OCCO3)cc1 (stereo not given) | > 20 µM | 0.51 µM | 0.41 µM | 0.34 µM | 1.53 µM | 7.21 µM |  |  |  |  |  |  |  |  |  | 

Continued by falling IC50 (NCI-H1299), values first:

Row | AC50 (Pyruvate kinase PKM) | IC50 (NCI-H1299) | IC50 (HCT-116 [1]) | IC50 (HeLa) | IC50 (PC-3) | SMILES | IC50 [2] | Activity (HCT-116 [3]) | Activity (HCT-116 [4]) | Activity (HCT-116 [5]) | Activity (HCT-116 [6]) | Activity (HCT-116 [7]) | Activity (HCT-116 [8]) | Activity (HCT-116 [9]) | Activity (HCT-116 [10]) | Activity (HCT-116 [11]) | Activity (HCT-116 [12])
4 | > 20 µM | 0.83 µM | 0.74 µM | 0.41 µM | 1.13 µM | COc1ncccc1CN1C(=S)SCC1(O)c1ccc(NS(=O)(=O)c2ccc3c(c2)OCCO3)cc1 (stereo not given) | 10.4 µM |  |  |  |  |  |  |  |  |  | 
5 | 3.14 µM | 0.69 µM | 0.81 µM | 0.46 µM | 0.66 µM | O=S(=O)(Nc1ccc(C2(O)CSC(=S)N2Cc2cccnc2)cc1)c1ccc2c(c1)OCCO2 (stereo not given) | 11.8 µM | 20.37% | 30.52% | 48.86% | 17.35% | 23.99% | 56.76% | 11.58% | 27.65% | 63.21% | Dose-dependent effect
